This passage reports folding enthalpy and Tm results from the array DNA melting data of Ke et al. (doi:10.1101/2024.01.08.574731).

Series [1] is described as follows: folding enthalpy; higher = less favourable; fluorescence melt of hairpins on a sequencing array, two-state fit. As to conditions: sodium 0.088 M. In a few lines: (§1)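 On a sequenced MiSeq flow cell, library hairpins with annealed Cy3 and quencher oligos were imaged for Cy3 fluorescence in 2.5 °C steps up to 60 °C, in 50 mM Na-HEPES pH 8.0, 25 mM NaCl. Normalisation used pre-quench Cy3 and control constructs. Bootstrapped two-state fits gave melting temperature and folding enthalpy, combined by inverse variance across four replicates and with fitted temperatures raised by 9.35 °C to match UV melts.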

Series [2] can be described thus: melting temperature; fluorescence melt of hairpins on a sequencing array, two-state fit, raised by 9.35 °C to match UV melts. As to conditions: sodium 0.088 M. The method, boiled down:
as §1

As for GCCAGGCGAAAGCGGGGC (((..((....))..))), the folding enthalpy in series [1] is -23.9 kcal/mol. Besides, in series [2], the Tm was 63.2 °C.
For the sequence GCCAGGCGAAAGCTTTGC ((.(.((....)).).)), the folding enthalpy in series [1] is -11.5 kcal/mol. Moreover, the Tm in series [2] was found to be 33.4 °C.
For GCCAGTCGAAAGACGGC (((.(((....)))))), in that order: -33.8 kcal/mol and 61.6 °C.
On the same counts, the results for GCCAGTTCGAAAGAAGGC (((..(((....)))))) are -20.2 kcal/mol and 37.1 °C.
On to GCCATACCGAAAGGTGGC (((..(((....)))))), for which the folding enthalpy in series [1] is -24.4 kcal/mol. Moreover, the Tm in series [2] was 53.4 °C.
Take GCCATACGAAAGTAGGGC (((.(((....))).))): the folding enthalpy in series [1] is -38 kcal/mol. Moreover, the Tm in series [2] was 60.5 °C.
For GCCATCGAAAGATACGGC ((((((....)))..))), in that order: -26.4 kcal/mol and 41.5 °C.
For GCCATCGAAAGATAGGC ((((((....))).))), in that order: -30.3 kcal/mol and 50.1 °C.
On the same counts, the results for GCCATCGGAAACGATGAC (.(((((....))))).) are -16 kcal/mol and 48.6 °C.
Take GCCATGACGAAAGTCGGC (((..(((....)))))): the folding enthalpy in series [1] is -20 kcal/mol. Also, the Tm in series [2] came to 51 °C.
For GCCATGCGAAAGCACAGC ((..(((....)))..)), the folding enthalpy in series [1] is -11.2 kcal/mol. For the same sequence, the Tm in series [2] was determined as 36.6 °C.
With GCCATGGGAAACCATAGC ((.((((....)))).)), the folding enthalpy in series [1] is -25.6 kcal/mol. In series [2], the Tm was 36.5 °C.
As for GCCATTCCGAAAGGAGGC (((..(((....)))))), the folding enthalpy in series [1] is -18.4 kcal/mol. In addition, the Tm in series [2] stood at 44.2 °C.
For GCCATTTCGAAAGAAGGC (((..(((....)))))), in series [1], the folding enthalpy was -25.1 kcal/mol. The Tm in series [2] came out at 33.1 °C.
For GCCCAAACGAAAGTTGGC (((..(((....)))))), in that order: -19.2 kcal/mol and 45 °C.
On the same counts, the results for GCCCAAGGAAACCTAGGC (((.(.(....).).))) are -22.2 kcal/mol and 32.8 °C.
On the same counts, the results for GCCCAAGGAAACTTGAGC ((.((((....)))).)) are -25.1 kcal/mol and 37.7 °C.
As for GCCCACGAAAGTGAAGGC ((((((....)))..))), in series [1], the folding enthalpy is -28.2 kcal/mol. For the same sequence, the Tm in series [2] was determined as 52.1 °C.
For the sequence GCCCACGAAAGTGTAGGC ((((((....)))..))), the folding enthalpy in series [1] is -24.5 kcal/mol. Also, the Tm in series [2] came to 52.8 °C.
For GCCCACGGAAACGCGGGC ((((.((....)).)))), in that order: -47.5 kcal/mol and 62.3 °C.
On the same counts, the results for GCCCAGCCGAAAGGCGGC (((..(((....)))))) are -10.6 kcal/mol and 62.4 °C.
On the same counts, the results for GCCCAGCGAAAGCACGGC (((..((....))..))) are -18.4 kcal/mol and 52.1 °C.
As for GCCCAGCGAAAGCATGGC (((..((....))..))), the folding enthalpy in series [1] was -16 kcal/mol. Further, in series [2], the Tm worked out at 56 °C.
For GCCCAGCGAAAGCCGAGC ((.(.((....)).).)), in that order: -7.29 kcal/mol and 40.6 °C.
For GCCCAGCGAAAGCTATGC ((..(((....)))..)), in that order: -5.13 kcal/mol and 25.6 °C.
For GCCCAGCGAAAGCTTAGC ((..(((....)))..)), the folding enthalpy in series [1] is -8.7 kcal/mol. Moreover, the Tm in series [2] turned out to be 32.8 °C.
Turning to GCCCATGGAAACATGAGC ((.((((....)))).)), the folding enthalpy in series [1] was -27.9 kcal/mol. Further, the Tm in series [2] stood at 43.1 °C.
For GCCCATGGAAACATGGAC (.(((((....))))).), in that order: -15.1 kcal/mol and 46.7 °C.
On the same counts, the results for GCCCCACGAAAGTGTGGC (((.(((....))).))) are -35.9 kcal/mol and 57.9 °C.
For GCCCCCGAAAGGGACGGC ((((((....)))..))), in that order: -21 kcal/mol and 50.9 °C.
For the sequence GCCCCCGAAAGGGCGGGC ((((((....)))..))), the folding enthalpy in series [1] was -17.9 kcal/mol. Moreover, the Tm in series [2] is 63.7 °C.
On the same counts, the results for GCCCCCGAAAGGGGTGGC ((((((....)))..))) are -12.8 kcal/mol and 56.6 °C.
On the same counts, the results for GCCCCCGAAAGGGTCGGC ((((((....)))..))) are -17.1 kcal/mol and 50.4 °C.
On the same counts, the results for GCCCCCGAAAGGGTTGGC ((((((....)))..))) are -18 kcal/mol and 52.6 °C.
Regarding GCCCCGCGAAAGCAGAGC ((.(.((....)).).)), the folding enthalpy in series [1] is -11.5 kcal/mol. For the same sequence, the Tm in series [2] was 32.8 °C.
On to GCCCCGCGAAAGCATGGC (((..((....))..))), for which the folding enthalpy in series [1] is -17.4 kcal/mol. The Tm in series [2] turned out to be 45.4 °C.
